# Assay outcomes from PubChem.
# In the library only some 3% were active in any assay of this set; here they are far more common.
# N-glyco inh – N-linked glycosylation inhibition. D54 ERlucT glycosylation luciferase reporter, 24 h; percent of 100 nM tunicamycin response. reporter increase, % at 12.5 µM. 360,000 tested, 0.23% active;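 active means mean luciferase reporter signal, scaled so untreated is 0 and the glycosylation-blocking control 100, at or above a set limit in every replicate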;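 further: luciferase carries N-glycosylation sites so blocking glycosylation raises the light; 0% = median of neutral control wells and 100% = median of 100 nM tunicamycin wells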
# PfHsp90 set2 – growth inhibition of yeast expressing Plasmodium Hsp90; S. cerevisiae expressing PfHsp90, BacTiter-Glo ATP, 48 h; yeast lacking PDR1 and PDR3 efflux regulators; inhibition, % at 9.4 µM; 310,000 tested, 0.32% active; AID 504621;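 active means every replicate shows inhibition above about 80%, whatever the replicate mean, limit read from the data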;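 further: 0% = DMSO neutral controls and 100% = 20 µM radicicol positive controls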
# T cruzi inh – blocks replication of Trypanosoma cruzi; inhibition, % (no concentration beside the values); 300,000 tested, 1.4% active; T. cruzi beta-gal in NIH3T3, luminescence, 90 h; AID 1885;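 active means mean inhibition across valid replicates above about 55%, limit read from the data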;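 further: signal also drops with host cell toxicity which is not excluded here; 0% = plate median of DMSO wells and 100% = zero luminescence signal; higher percent means less beta-gal luminescence so fewer parasites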
#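 assay system = mouse NIH/3T3 fibroblasts infected with β-gal-expressing T. cruzi Tulahuen C4 | input = 5,000 NIH/3T3 host cells per well | buffer or medium = DMEM plus 2% FBS | timing = 3 h host attachment, then at least 90 h co-culture | measured by = GalScreen luminescence, 60 min | evaluation = luminescence reflecting intracellular parasite burden, expressed as percent inhibition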
# PvdQ acylase – P. aeruginosa PvdQ acylase inhibition. purified PvdQ acylase, fluorescence plate reader. inhibition, % at 10 µM. 340,000 tested, 0.063% active. AID 488965; in the data active means inhibition above about 30%, passing the limit was not always enough;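 further: 0% = vehicle neutral wells and 100% = reference inhibitor wells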
# HSF-1 act – increases HSF-1 driven luciferase reporter signal; NIH3T3-HGL HSF-1 luciferase reporter, MG132, 8 h; 100% = twice DMSO control signal; activation, % at 9 µM; 300,000 tested, 1.7% active; AID 504408;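 active means mean replicate activation of at least 50% with a set share of replicates each reaching 50%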;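 further: 0% = median of the neutral control wells and 100% = twice that signal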
# CaV13 FRET inh – Disruptors of the CACNA1D IQ motif to Ca2+-dependent inactivation inhibitor domain association, primary screening, Förster resonance energy transfer in intact living … | HEK cells, CFP/YFP FRET ICDI-IQ, plate reader, 10 min; percent FRET-ratio fall versus neutral wells | inhibition, % at 12.3 µM | 340,000 tested, 0.098% active | AID 743397;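 active means mean replicate inhibition of at least 30% and at least 1% of replicates passing that level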;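 further: 0% = median of the neutral control wells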
# Active calls of the source: *; ? = inconclusive; · = no result shown.
SMILES,N-glyco inh,PfHsp90 set2,T cruzi inh,PvdQ acylase,HSF-1 act,CaV13 FRET inh
CC(C)NC(=O)C1C(c2ccc(C(F)(F)F)cc2)=Nc2ccccc2N1C(=O)c1cccc2ccccc12 (stereo not given),·,·,·,·,·,-10
Cc1cc(NC(=O)c2cc(-c3cccnc3)nc3c(C)c(C)ccc23)no1,0,-25,31,-4,27,-5
COc1cc(OC)cc(C(=O)Nc2cccc(N3CCCC3)c2)c1,-2,8,68*,2,-3,-8
CCCSc1nnc(Sc2nnnn2-c2ccccc2)s1,-1,-34,55*,15,123*,-3
Cc1cc(Cl)ccc1OCCCC(=O)NC1CCN(C)CC1,-1,·,71*,-11,-20,-8
COc1cc(OC)c(NC(=O)NNC(=O)C(=O)NC2CC2)cc1Cl,·,·,·,·,·,-11
CNCCCCOc1ccc(C(C)(C)C)cc1Cl,-4,6,59*,5,16,-4
CC(=O)N1CCN(c2ccc(NC(=O)c3ccc([N+](=O)[O-])cc3Cl)cc2)CC1,4,12,6,6,-6,-5
Cc1ccc(N2Cc3ccccc3OC(C)C2=O)cc1 (stereo not given),0,-1,-2,-7,55*,-6
N#CC1=C(N)NC(SCc2ccc(F)cc2)=C(C#N)C12CCCCC2,10,·,·,-10,166*,-7
C=CCn1cc(/C=N/NC(=O)COc2cccc3cccnc23)c2ccccc21,1,-7,3,-8,-10,-12
Cc1ccc(C2=NN(S(C)(=O)=O)C(c3ccc4c(c3)OCO4)C2)cc1 (stereo not given),-11,-4,-5,-10,80*,-6
Cc1nc2ccccc2nc(C)c1=NOCc1ccccc1Cl,3,10,-28,10,55*,-15
O=C1C2C3C=CC(CNS(=O)(=O)c4ccccc4)(O3)C2C(=O)N1c1ccc(Cl)cc1 (stereo not given),0,105*,-13,-15,2,-3
O=C(OCN1C(=O)c2ccccc2C1=O)c1ccccc1,0,·,-6,11,75*,-7
Cc1ccc(/C=N/Nc2nc3ccccc3[nH]2)s1,3,-22,30,27,452*,-3
C[C@H]1CN([C@@H](C)CO)S(=O)(=O)c2ccc(Br)cc2O[C@H]1CN(C)C(=O)Cc1ccncc1,4,·,·,·,·,-7
CCOc1cc(S(=O)(=O)NCc2ccc(OC)cc2)c(OCC)cc1-n1cnnn1,30*,12,4,-8,-4,-2
COCCNC(=S)N1C[C@H]2CON(C)[C@H]2C[C@H]1c1ccccc1Br,·,·,·,·,·,-3
Cc1ccc(-c2cc(-c3ccc(F)cc3)c(C#N)c(N)n2)o1,-1,120*,-18,-4,3,-4
CC(C)(C)NC(=O)C(=O)N/N=C/c1ccc(Br)cc1,0,16,-5,-7,13,·
CC1(C(=O)Nc2cccc3ncccc23)CCN1C(=O)Cc1ccc(-c2ccccc2)cc1 (stereo not given),-1,·,·,·,·,-5
C=CCCC1CN(Cc2ccc(OC)cc2)S(=O)(=O)c2c(Oc3ccc(C(C)C)cc3)cccc2O1 (stereo not given),·,·,·,·,·,-5
O=[N+]([O-])c1ccc(-c2csc(Nc3ccccc3)[n+]2Cc2ccccc2)cc1,1,-6,43,-13,84*,-9
COc1ccc(Cl)cc1NC(=S)NCCC(c1ccccc1)c1ccccc1,-5,8,56*,-13,9,-3
SMILES,N-glyco inh,PfHsp90 set2,T cruzi inh,PvdQ acylase,HSF-1 act,CaV13 FRET inh
COCCN=C1Sc2ccccc2[C@@H]2C[C@H]3[C@H](CON3C)CN12,·,·,·,·,·,-5
COc1ccc(-c2coc3c(C(=O)NCC(C)C)cccc23)c(C)c1,-4,·,·,·,·,-4
Nc1sc(-c2ccccc2)cc1-c1n[nH]c(=S)n1C1CCCCC1,23,-20,-33,-10,84*,-17
O=C(Nc1ccc(F)cc1)c1csc(Cc2ccccc2)n1,2,-17,-4,-16,59*,-2
COc1ccc(-c2csc3nc(-c4cccnc4)nc(N4CCC(C(N)=O)CC4)c23)cc1OC,9,-6,24,1,-3,-3
COc1ccc(S(=O)(=O)NC2CC3CCC2C3)cc1Br (stereo not given),-2,114*,8,-6,4,-22
O=c1[nH]c(=O)n(C2CC(O)C(CO)O2)cc1Br (stereo not given),36*,-17,·,-12,·,-12
CC(Oc1ccc(F)cc1Br)c1nc2ccccc2c(=O)[nH]1 (stereo not given),3,-70,1,5,65*,-3
COC(=O)c1cc2c(c3c4cc(C)ccc4n(S(=O)(=O)c4cccc(C)c4)c13)C(=O)N(Cc1ccc(C(F)(F)F)cc1)C2,·,·,·,·,·,-4
COCC(=O)N[C@H]1C=C[C@@H](CC(=O)OC)O[C@@H]1CO,·,·,·,·,·,-7
C[C@@H]1CN([C@@H](C)CO)C(=O)CCCn2cc(nn2)CO[C@H]1CN(C)S(C)(=O)=O,·,·,·,·,·,-6
O=C(CCC1CCCN(Cc2cccc3c2OCO3)C1)NCc1ccc(F)c(F)c1 (stereo not given),-3,11,62*,-25,-2,-2
CCCCCCCCN1C(=O)[C@H](CC(=O)NCCc2ccccc2OC)C[C@@]2(C(=O)OCC)CCC=C12,·,·,·,·,·,-8
Clc1cccc(Cl)c1/C=N\Nc1nccs1,-1,-26,-26,-5,142*,·
CCOC(=O)CN1C(=O)/C(=C/c2cccc(Br)c2)Oc2ccccc21,0,7,0,11,14,-21
CCN(CC)c1ccc2c(c1)oc(=O)c1c(Cl)cc(=O)oc12,21,-21,-21,1,?,·
O=Cc1ccc(OCc2ccccn2)cc1,-4,11,1,-17,6,-6
COc1cc2nc(SCc3ccc(Cl)cc3Cl)n(Cc3cccs3)c(=N)c2cc1OC,-7,21,77*,-16,18,-7
CCN(CC)S(=O)(=O)c1ccc(SCC(=O)c2c(N)n(C3CC3)c(=O)[nH]c2=O)nc1,3,·,·,·,·,-10
COc1ccc(Nc2nnc(-c3ccc4c(c3)OCO4)o2)cc1,·,·,·,·,·,-4
Cc1ccc(S(=O)(=O)Nc2ccccc2-c2ccccc2NS(=O)(=O)c2ccc(C)cc2)cc1,-3,·,-5,13,8,-2
CCC(C)Oc1cc(-c2ccnc(Nc3cccc(Cl)c3)n2)ccn1 (stereo not given),13,3,57*,-6,-29,-3
COc1ccc(CN2C[C@@]3(O)CC[C@@H](O)[C@@H](OC)[C@@H]3[C@@](C)(O)[C@@H]2CC=C(C)C)cc1,·,·,·,·,·,-10
CC1(C(=O)NS(=O)(=O)Cc2ccccc2)CCN1C(=O)Cc1ccccc1Cl (stereo not given),1,·,·,·,·,-11
